Results: ChEMBL document CHEMBL1149458, “Synthesis and pharmacological evaluation of second-generation phosphatidic acid derivatives as lysophosphatidic acid receptor ligands” (Bioorg Med Chem Lett, 2006)
Activity calls are given as the source filed them. No cut-off for these calls is given here.

Key:
[1] = tested on: RH7777 (Rattus norvegicus); assay: Ability to evoke intracellular calciums transient in wild-type RH7777 cells
[2] = molecular target: T1, Lysophosphatidic acid receptor 3 (Homo sapiens) (UniProt Q9UBY5); assay: Activity at LPA3 receptor transfected RH7777 cells; format: cell-based
T1 sequence (whole entry): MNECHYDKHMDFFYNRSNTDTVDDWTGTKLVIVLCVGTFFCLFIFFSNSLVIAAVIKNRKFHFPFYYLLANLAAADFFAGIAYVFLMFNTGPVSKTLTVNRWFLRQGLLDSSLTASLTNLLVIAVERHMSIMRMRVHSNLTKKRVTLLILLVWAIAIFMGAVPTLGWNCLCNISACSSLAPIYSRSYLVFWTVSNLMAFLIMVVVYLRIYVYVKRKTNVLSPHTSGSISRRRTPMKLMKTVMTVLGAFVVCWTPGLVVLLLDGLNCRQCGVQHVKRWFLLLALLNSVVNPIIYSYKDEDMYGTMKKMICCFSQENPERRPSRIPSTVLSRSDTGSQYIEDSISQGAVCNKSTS
Outline: (§1)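 RH7777 cells, which lack LPA GPCR, stably transfected with the single receptor (LPA2 or LPA3). Intracellular Ca2+ transients recorded after applying increasing compound concentrations, benchmarked against LPA 18:1, to assess agonist and antagonist activity.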

[3] = molecular target: Lysophosphatidic acid receptor 2 (Homo sapiens) (UniProt Q9HBW0); assay: Activity at LPA2 receptor transfected RH7777 cells; format: cell-based
Sequence of Lysophosphatidic acid receptor 2 (Homo sapiens) (Q9HBW0 whole entry): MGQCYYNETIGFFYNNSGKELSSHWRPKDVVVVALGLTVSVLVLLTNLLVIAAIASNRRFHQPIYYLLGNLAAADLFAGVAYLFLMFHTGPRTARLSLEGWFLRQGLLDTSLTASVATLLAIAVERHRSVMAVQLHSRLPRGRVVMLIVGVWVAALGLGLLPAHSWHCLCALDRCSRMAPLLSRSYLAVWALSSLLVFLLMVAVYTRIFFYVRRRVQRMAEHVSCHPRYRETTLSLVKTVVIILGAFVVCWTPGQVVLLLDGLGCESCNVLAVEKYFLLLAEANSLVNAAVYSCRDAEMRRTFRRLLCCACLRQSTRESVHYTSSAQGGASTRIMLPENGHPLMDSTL
Outline: as §1

[4] = molecular target: T2, Peroxisome proliferator-activated receptor gamma (Homo sapiens) (UniProt P37231); assay: Activation of PPARgamma in CV1 cells transfected with PPARgamma and luciferase reporter gene; format: functional, cell-based; details: CV-1
T2 sequence (whole entry): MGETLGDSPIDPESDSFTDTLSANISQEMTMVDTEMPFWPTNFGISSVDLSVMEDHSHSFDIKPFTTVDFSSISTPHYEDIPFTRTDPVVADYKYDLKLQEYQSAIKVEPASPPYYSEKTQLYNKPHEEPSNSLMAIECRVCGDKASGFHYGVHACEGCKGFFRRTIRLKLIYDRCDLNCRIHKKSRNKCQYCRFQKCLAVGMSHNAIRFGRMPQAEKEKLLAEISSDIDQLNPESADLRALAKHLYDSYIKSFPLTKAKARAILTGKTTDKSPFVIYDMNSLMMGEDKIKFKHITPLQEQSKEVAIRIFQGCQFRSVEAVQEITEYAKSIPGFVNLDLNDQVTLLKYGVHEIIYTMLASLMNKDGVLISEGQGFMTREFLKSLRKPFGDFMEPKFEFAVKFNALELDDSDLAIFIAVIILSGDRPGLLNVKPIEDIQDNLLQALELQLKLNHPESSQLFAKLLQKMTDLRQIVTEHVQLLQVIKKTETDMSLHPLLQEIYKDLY
Outline: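 CV1 cells transfected with PPARγ and a PPRE-Acox-Rluc reporter, treated 20 h with vehicle or 10 µM compound in DMSO. Luciferase and β-galactosidase activities measured in cell lysate (mean ± SEM, n = 4). Rosiglitazone used as reference agonist; significance versus vehicle control.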

[5] = molecular target: Lysophosphatidic acid receptor 1 (Homo sapiens, UniProt Q92633); assay: Activity at LPA1 receptor transfected RH7777 cells; format: cell-based
Sequence of Lysophosphatidic acid receptor 1 (Q92633 whole entry): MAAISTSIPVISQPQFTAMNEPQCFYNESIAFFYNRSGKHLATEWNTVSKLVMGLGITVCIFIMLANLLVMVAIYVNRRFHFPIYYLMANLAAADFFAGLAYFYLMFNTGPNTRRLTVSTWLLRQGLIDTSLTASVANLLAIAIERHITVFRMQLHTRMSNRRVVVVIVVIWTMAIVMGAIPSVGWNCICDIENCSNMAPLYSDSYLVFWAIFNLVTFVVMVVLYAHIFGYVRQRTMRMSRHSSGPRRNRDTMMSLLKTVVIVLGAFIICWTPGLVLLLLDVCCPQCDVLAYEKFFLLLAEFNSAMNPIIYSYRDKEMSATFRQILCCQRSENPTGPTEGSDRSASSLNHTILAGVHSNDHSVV
Outline: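 RH7777 cells, which lack endogenous LPA GPCR, were stably transfected with LPA1. Intracellular Ca2+ transients were recorded after applying increasing concentrations of compound to build dose–response relationships, with LPA 18:1 as the reference agonist.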

Autotaxin = Autotaxin (Homo sapiens, UniProt Q13822); assay: Inhibition of recombinant ATX from transfected HEK293 cells; format: cell-based; details: for inhibition: concentration not given here
Outline: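 Recombinant ATX in conditioned medium from transiently transfected HEK293 cells, assayed by hydrolysis of the substrate bis(para-nitrophenyl) phosphate.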

CCCCCCCCOC[C@H](COP(O)(O)=S)OCCCCCCCC
Activity [1]: inactive | Emax [2]: 109% | Emax [3]: 27% | Activity [4]: Active | Emax [5]: 30%

CCCCCCCCNC(=O)[C@@H](COP(=O)(O)O)NC(=O)CCCCCCC
Activity [4]: inactive

CCCCCCCCOC[C@@H](COP(=O)(O)O)OCCCCCCCC
Activity [1]: inactive | Activity [4]: Active

CCCCCCCCOC[C@@H](COP(O)(O)=S)OCCCCCCCC
Activity [1]: inactive | Activity [4]: Active

CCCCCCCC(=O)OC[C@@H](COP(=O)(O)O)OC(=O)CCCCCCC
Activity [4]: inactive

CCCCCCCCOC[C@H](COP(=O)(O)O)OCCCCCCCC
Activity [1]: inactive | Emax [2]: 109% | Activity [4]: Active | Emax [5]: 57%

CCCCCCCC(=O)OC[C@H](COP(=O)(O)O)OC(=O)CCCCCCC
IC50 (Autotaxin): 1640 nM | inhibition (Autotaxin): 49.9% | IC50 [5]: 692 nM | Ki [5]: 407 nM

CCCCCCCCNC(=O)[C@@H](COP(O)(O)=S)NC(=O)CCCCCCC
Activity [4]: inactive

CCCCCCCCNC(=O)[C@H](COP(O)(O)=S)NC(=O)CCCCCCC
Activity [4]: inactive

CCCCCCCC(=O)OC[C@H](COP(O)(O)=S)OC(=O)CCCCCCC
Emax [3]: 58% | IC50 (Autotaxin): 597 nM | inhibition (Autotaxin): 72.5% | Activity [4]: inactive

CCCCCCCC(=O)OC[C@@H](COP(O)(O)=S)OC(=O)CCCCCCC
Emax [2]: 30% | Emax [3]: 17% | IC50 (Autotaxin): 727 nM | inhibition (Autotaxin): 52.3% | Activity [4]: inactive
